NR2E3 ag-1: NR2E3 (human) agonism; GST-NR2E3/biotin-RetCOR TR-FRET, 1536-well; inhibition of corepressor binding, % at 4.78 µM; hit rate 0.12% among 320,000; AID 2300;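 active = percent inhibition above the cutoff of mean plus 3 SD of all tested compounds, set per screening campaign, cut at about 20% in these data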
Target sequence (Q9Y5X4 whole entry, looked up): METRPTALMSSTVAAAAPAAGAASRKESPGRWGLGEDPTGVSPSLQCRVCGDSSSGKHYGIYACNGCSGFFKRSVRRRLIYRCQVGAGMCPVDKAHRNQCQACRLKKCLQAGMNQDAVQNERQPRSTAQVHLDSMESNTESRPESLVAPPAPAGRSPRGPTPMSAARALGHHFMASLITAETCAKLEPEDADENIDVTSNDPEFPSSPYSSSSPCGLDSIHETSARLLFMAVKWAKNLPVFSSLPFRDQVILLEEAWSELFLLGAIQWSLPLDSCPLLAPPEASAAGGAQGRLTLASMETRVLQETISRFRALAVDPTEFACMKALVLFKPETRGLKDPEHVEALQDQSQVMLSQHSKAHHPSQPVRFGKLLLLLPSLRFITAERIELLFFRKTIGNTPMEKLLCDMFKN
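Material: NR2E3–RetCOR corepressor complex / Amount: 1.35 nM GST-NR2E3 / Medium: Tris pH 7.5 / Compound: single nominal compound dose of 4.8 µM / Incubation: 5 h at 4 °C / Technique: TR-FRET, Eu(K)-anti-GST donor, streptavidin-D2 acceptor, ex 340, em 617/671 nm / Read-out basis: percent loss of FRET ratio relative to control wells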
V-ATPase pH: alters yeast V-ATPase proton transport; S. cerevisiae, pHLuorin cytosolic pH fluorescence; response, % at 10 µM; hit rate 0.37% among 350,000; in the data active = response mostly above about 7.3%, no sharp cut-off; inactive = mostly below about 5.4%; also: actives read high
NR2E3 ag-2: human photoreceptor-specific nuclear receptor agonism; Q9Y5X4; CHO-S Gal4-NCOR/VP16-NR2E3 two-hybrid, luciferase; inhibition of corepressor binding, % at 3.98 µM; hit rate 0.35% among 360,000;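 active = inhibition above the mean of all tested compounds plus 3 SD, cut at about 70% in these data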;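 also: higher means lower luciferase signal from less NR2E3 corepressor binding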
GalR3 antag: antagonists of human GalR3. O60755. HEK293 GalR3-CNG cAMP membrane potential fluorescence; galR3 body fused to GalR1 C-terminus. inhibition, % at 3 µM. hit rate 0.44% among 360,000;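 active = inhibition above the screen-wide average plus 3 SD, cut at about 13% in these data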;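 also: forskolin and galanin both at EC90 stimulate the cells; cAMP rise reported by CNG channel membrane potential dye signal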
Env fusion inh: inhibitors of HIV Env-mediated cell fusion; inhibition, % at 12.3 µM; hit rate 1.1% among 360,000; HeLa-JRFL Env/CEM21 cell fusion, luciferase; AID 651610;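 active = mean replicate inhibition score of at least 50 and every replicate individually at or above 50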
GAA850 FXN act: increases GAA850 frataxin promoter reporter activity | activation, % at 6 µM | HEK293 lucGAA850 FXN promoter luciferase reporter, 24 h; percent of 10 µM SAHA response | hit rate 0.56% among 360,000;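 active = activation above the average of all compounds screened plus 3 SD, cutoff fixed separately per campaign, cut at about 7.5% in these data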
GalR3 antag conf: confirmation of human galanin receptor 3 antagonists; inhibition, % at 3 µM; hit rate 59% among 1,600; HEK293 GalR3 CNG cAMP biosensor, membrane potential fluorescence; galR3 fused to GalR1 carboxy tail; challenged with forskolin and galanin at EC90; shares compounds with GalR3 antag;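 active = inhibition above the primary screen's cutoff, the mean inhibition of all screened compounds plus 3 SD, cut at about 13% in these data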
HEK-CNG parental: counter-screen for GalR3 antagonists: nonspecific agonists in parental HEK-CNG cells; hit rate 10% among 1,600; activation, % at 3 µM; HEK293-CNG parental cells, cAMP membrane potential fluorescence; normalised: DMSO wells 0%, forskolin wells 100%; AID 652268; shares compounds with GalR3 antag; in the data active = activation above about 1.3%
Large screens that a line does not name were inactive (follow-up assays come after a bar, where shown). Only some compounds are listed: those with a hit (about 2.2% of all), similar ones and a draw of the others.

CC(C)S(=O)(=O)N1Cc2ccc(Br)cc2-n2nncc2C1	none (no result: NR2E3 ag-1, V-ATPase pH, NR2E3 ag-2, GAA850 FXN act)
Oc1ccc(C[C@H]2NCCc3cc(O)c(O)cc32)cc1O	GalR3 antag 37.4 (no result: NR2E3 ag-1) | GalR3 antag conf 52.6 | HEK-CNG parental 2.5
C[C@]12CC[C@H]3C(CCC4(O)CC(O)CC[C@]34C=O)C1=CC[C@H]2c1ccc(=O)oc1 (some centres undefined)	GalR3 antag 16.7 | GalR3 antag conf 41.7 | HEK-CNG parental 2.7
CCOC(=O)[C@]12Cc3ccc(C)cc3[C@H]1N(C1CCCCC1)C(=O)c1cc(OC)ccc12	GalR3 antag 16.0 (no result: NR2E3 ag-1, V-ATPase pH, GAA850 FXN act) | GalR3 antag conf 45.3 | HEK-CNG parental 2.3
O=C(NCCO)c1nsnc1NCCCl	none (no result: GalR3 antag) | GalR3 antag conf 28.4 | HEK-CNG parental inactive
CC(NCC#Cc1ccccc1)C(O)c1ccccc1 (centres undefined)	GalR3 antag 16.0 | GalR3 antag conf 35.4 | HEK-CNG parental inactive
CNc1cc(Cl)c2nonc2c1[N+](=O)[O-]	GalR3 antag 39.1 (no result: NR2E3 ag-1) | GalR3 antag conf 31.3 | HEK-CNG parental inactive
CN1C[C@H](O)[C@H]2C[C@@H]1c1ccccc1O2	none (no result: NR2E3 ag-1, V-ATPase pH, NR2E3 ag-2, GAA850 FXN act)
COc1ccc(-n2nnnc2C(c2cc3ccccc3o2)N2CCC(n3c(=O)[nH]c4ccccc43)CC2)cc1 (centres undefined)	GalR3 antag 42.2 (no result: NR2E3 ag-1, V-ATPase pH, GAA850 FXN act) | GalR3 antag conf 26.9 | HEK-CNG parental inactive
CCOC(=O)[C@]12Cc3cc(C)ccc3[C@H]1N(C1CCCCC1)C(=O)c1ccccc12	GalR3 antag 34.2 (no result: NR2E3 ag-1, V-ATPase pH, GAA850 FXN act) | GalR3 antag conf 58.0 | HEK-CNG parental inactive
CN[C@H](C)[C@H](O)c1ccccc1	none (no result: GalR3 antag, Env fusion inh)
CCCCC1C(=O)NC(=S)NC1=O	none (no result: V-ATPase pH, NR2E3 ag-2, GalR3 antag, Env fusion inh, GAA850 FXN act)
COc1ccc(C(CC(=O)c2ccc3c(c2)OCO3)c2c(O)c3ccccc3oc2=O)cc1OC (centres undefined)	none (no result: NR2E3 ag-1)
Cn1cccc1/C=C1\C(=O)NC(=O)N(Cc2ccco2)C1=O	none (no result: NR2E3 ag-1)
COc1ccc(C2=CC(c3ccc4c(c3)OCO4)c3c(c4ccccc4oc3=O)O2)cc1OC (centres undefined)	GalR3 antag 36.2 (no result: NR2E3 ag-1) | GalR3 antag conf 42.1 | HEK-CNG parental inactive
Cc1nn(C)c(C)c1/C=C1/CC2C3CC=C4CC(O)CCC4(C)C3CCC2(C)C1=O (centres undefined)	GalR3 antag 14.0 | GalR3 antag conf 30.5 | HEK-CNG parental inactive
Cn1cc(NC(=O)CCl)cn1	none
c1cncc(C2CCCCN2)c1 (centres undefined)	none (no result: Env fusion inh)
COC(=O)C1=C(c2ccccc2)C[C@@H]2CC[C@H]1N2C(=O)NCCS(C)=O (some centres undefined)	none

Screens as filed in PubChem BioAssay.
